Screening data (PubChem)
Shown are actives, neighbours in structure and some others; about 2.3% of the full set was active somewhere.
PfHsp90 set2 – inhibits growth of yeast expressing Plasmodium falciparum Hsp90. inhibition, % at 9.4 µM. actives 0.32% (n = 310,000). S. cerevisiae expressing PfHsp90, BacTiter-Glo ATP, 48 h; yeast lacking PDR1 and PDR3 efflux regulators;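 active means every replicate shows inhibition above about 80%, whatever the replicate mean, limit read from the data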;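 further: 0% = DMSO neutral controls and 100% = 20 µM radicicol positive controls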
Glyco luc inh – blocks N-linked glycosylation in D54 reporter cells; D54 ERlucT glycosylation luciferase reporter, 24 h; percent of 100 nM tunicamycin response; reporter increase, % at 12.5 µM; actives 0.23% (n = 360,000); AID 588692;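 active means mean luciferase reporter signal, scaled so untreated is 0 and the glycosylation-blocking control 100, at or above a set limit in every replicate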;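 further: luciferase carries N-glycosylation sites so blocking glycosylation raises the light; 0% = median of neutral control wells and 100% = median of 100 nM tunicamycin wells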
HIV Env fusion – HIV envelope-mediated fusion inhibition; HeLa-JRFL Env/CEM21 cell fusion, luciferase; inhibition, % at 12.3 µM; actives 1.1% (n = 360,000); AID 651610;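 active means mean replicate inhibition score of at least 50 and every replicate individually at or above 50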;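 further: 0% = plate neutral controls and 100% = maraviroc near 300 nM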
Arr AP2 block – inhibitors of human beta-arrestin and AP2 interaction; FITC-arrestin peptide / GST-AP2 beads, flow cytometry; AP2 beta2 appendage carries R879A mutation; inhibition, % at 10 µM; actives 0.31% (n = 340,000);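 active means inhibition above a set limit, near 3 SD of compounds lacking own fluorescence, cut at about 54% in these data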;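 further: plate controls were DMSO wells for no effect and 5 µM unlabelled arrestin peptide for full effect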
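Material – GST-tagged AP2 beta2-adaptin appendage (R879A) on 4 µm glutathione beads · Probe or stimulus – fluorescein-tagged arrestin peptide at 50 nM final · Timing – 12 min plus 1 h, RT · Detection – bead flow cytometry, FITC channel · Read-out basis – inhibition as reduced fluorescein signal on beads, percent · Medium – PBS plus Tween 20 (0.05%) and BSA (0.1%)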
PAX8 inh HTS – lowers PAX8-driven luciferase in RMG-I cells; inhibition, % at 12.6 µM; actives 1.2% (n = 360,000); AID 652154; RMG-I TPO-luciferase reporter, SteadyGlo, 24 h;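 active means mean replicate inhibition at least 60% with every replicate also reaching 60%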;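 further: luciferase light reporting Pax8 driven TPO promoter activity; plate controls were median of neutral control wells for no effect and mitoxantrone controls for full effect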
Rtt109 HAT inh – inhibitors of Candida albicans Rtt109/Vps75 histone acetyltransferase; actives 0.16% (n = 330,000); purified Rtt109/Vps75, ThioGlo CoA-SH fluorescence, 4 h; inhibition, % at 34.9 µM;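 active means inhibition of at least 50% in every replicate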
Target sequence (Q5AAJ8 whole entry, looked up): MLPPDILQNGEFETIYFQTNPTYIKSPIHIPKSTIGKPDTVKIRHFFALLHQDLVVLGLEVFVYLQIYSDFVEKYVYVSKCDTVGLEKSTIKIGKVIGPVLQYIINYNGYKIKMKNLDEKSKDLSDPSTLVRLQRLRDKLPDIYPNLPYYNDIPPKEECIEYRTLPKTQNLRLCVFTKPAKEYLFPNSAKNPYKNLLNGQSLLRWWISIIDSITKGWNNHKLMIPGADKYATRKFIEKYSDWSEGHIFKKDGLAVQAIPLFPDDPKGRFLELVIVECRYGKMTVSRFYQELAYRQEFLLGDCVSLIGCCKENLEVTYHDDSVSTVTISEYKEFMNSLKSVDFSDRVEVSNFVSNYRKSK
* marks the source's active call; other numbers are inactive results; ? = inconclusive; . = no result shown; [ ] = remark or other dose.

SMILES	PfHsp90 set2	Glyco luc inh	HIV Env fusion	Arr AP2 block	PAX8 inh HTS	Rtt109 HAT inh
COc1ccc2c3c(n(C)c2c1)[C@H](CO)N(S(C)(=O)=O)CC31CN(C(=O)C2CCCC2)C1	.	.	.	.	3.7	.
COc1ccc(S(=O)(=O)Nc2ccc3c(c2)C(=O)N([C@H](C)CO)C[C@@H](C)[C@@H](CN(C)Cc2ccncc2)O3)cc1	.	.	.	.	7.3	.
CN(Cc1ccccc1)C1=CC(=[N+]2CCCCC2)CC(C)(C)C1	-9.5	1.0	44.5	2.7	74.3*	11.0
CCOC(=O)[C@@H](C)N(Cc1ccc(OC)cc1)S(=O)(=O)N(Cc1ccccc1)[C@H](C(=O)OC)C(C)C	2.4	-14.3	92.1*	-6.9	3.8	5.3
COc1ccccc1OCC(=O)/C=C1/N(C)c2ccccc2C1(C)C	-32.1	0.0	-0.2	11.1	12.2	-1.0
COCCn1nnnc1CN(CCc1ccccc1)Cc1cc2cc(OC)ccc2[nH]c1=O	.	-3.1	76.9*	22.2	.	-8.6
C[C@@H]1CN([C@@H](C)CO)C(=O)c2cc(C#Cc3ccccc3F)cnc2O[C@@H]1CN(C)S(=O)(=O)c1ccccc1F	.	.	56.2*[16.7 µM]	.	.	.
COc1ccc(C2=C(C=C(C#N)C#N)C(c3ccccc3C)c3ccccc3O2)cc1OC (centres undefined)	-10.9	0.0	.	3.1	64.8*	-3.9
CC(C)(C)n1nnnc1C(c1cccc(C#N)c1)N1CCCCCC1 (centres undefined)	3.7	-1.7	93.9*	10.6	7.4	7.0
O=S(=O)(N(Cc1ccccc1)[C@@H](CO)Cc1ccccc1)N(Cc1ccccc1)[C@@H](CO)Cc1ccccc1	-4.5	-1.0	70.6*	-6.1	5.4	-5.7
COc1ccc(-n2c(-c3ccccc3)c[n+]3c2CCC3)cc1	-13.2	1.2	-3.2	-7.3	45.2	-11.0
CN(C(=O)c1ccc(Oc2ccc([N+](=O)[O-])cc2)cc1)C1CCCCC1	10.0	-3.6	58.8*	-8.0	17.7	3.6
CN1CCN(C(=O)C[C@@H]2C[C@H]3c4cc(NC(=O)Nc5ccc(C(F)(F)F)cc5)ccc4O[C@H]3[C@@H](CO)O2)CC1	.	.	4.0[16.7 µM]	.	-26.3	.
Cc1noc(C)c1NC(=O)Nc1ccc2c(c1)C(=O)N([C@@H](C)CO)C[C@H](C)[C@@H](CN(C)C(=O)Nc1cccc3ccccc13)OCCCC[C@@H](C)O2	.	.	0.8[16.7 µM]	.	13.0	.
CN1CCN(C(=O)C[C@@H]2C[C@H]3c4cc(NC(=O)NC5CCCC5)ccc4O[C@H]3[C@@H](CO)O2)CC1	.	.	6.1[16.7 µM]	.	-7.2	.
Oc1ccc(C[C@H]2CNC(=S)N2CC2CCCN2C[C@H](Cc2ccccc2)N2C[C@H](Cc3ccc(O)cc3)N(CC3CCCCC3)C2=S)cc1 (some centres undefined)	.	-9.1	-47.3	.	77.0*	.
Cc1ccc(C(=O)NC(=C(Cl)Cl)S(=O)(=O)c2ccc(C)cc2)cc1	-57.8	?	6.7	6.9	.	4.4
Cc1ccc(S(=O)(=O)N[C@@H]2CC[C@@H](CC(=O)N3CCN(c4ccccc4)CC3)O[C@@H]2CO)cc1	.	.	-28.8[16.7 µM]	.	3.0	.
CC1(C)C=Cc2c(ccc3c2OC[C@H](c2ccc(O)cc2O)C3)O1	106.0*	-0.2	-35.2	-5.5	-135.1	14.7
COC(=O)Cc1nnn2c1[C@@H](C)[C@@H](c1ccccc1Br)O[C@@H](C)C2	.	.	58.9*	.	-11.3	.
COc1ccc(CCn2c(=N)c(C(=O)NC3CCCC3)cc3c(=O)n4cccc(C)c4nc32)cc1	13.5	2.7	-0.8	6.0	4.8	0.1
O=C(/C=C/c1ccccc1[N+](=O)[O-])c1ccccc1Br	103.5*	10.5	2.9	13.7	77.6*	17.3
C[C@@H]1CN([C@@H](C)CO)C(=O)c2cc(NC(=O)Nc3ccccc3)ccc2O[C@@H]1CN(C)S(=O)(=O)c1ccc(F)cc1	.	.	-14.4[16.7 µM]	.	.	.
Cn1c(-c2ccccc2)cccc1=O	-7.9	1.3	-23.3	5.7	.	-8.2
CN1CCN(C(=O)C[C@@H]2C[C@H]3c4cc(NS(C)(=O)=O)ccc4O[C@H]3[C@@H](CO)O2)CC1	.	.	20.0[16.7 µM]	.	-4.9	.
SMILES	PfHsp90 set2	Glyco luc inh	HIV Env fusion	Arr AP2 block	PAX8 inh HTS	Rtt109 HAT inh
O=C1CSC(=S)N1/N=C/c1ccc(O)c(O)c1O	10.4	1.4	.	56.8*	.	196.5*
C[C@@H]1CN([C@H](C)CO)S(=O)(=O)c2ccc(-c3ccc(F)cc3)cc2O[C@@H]1CN(C)C	.	.	2.9[16.7 µM]	.	.	.
CCCNC(=O)[C@@H]1[C@@H](CO)[C@@H]2Cn3c(ccc(-c4ccccc4F)c3=O)[C@@H]2N1CC1CC1	.	.	0.1[16.7 µM]	.	.	.
Cc1ccc(OCC(=O)Nc2c[nH]c(=O)[nH]c2=O)cc1C	10.3	0.1	-46.9	38.5	-8.8	-15.8
Cc1ccccc1NC(=O)CSc1nc(N)c(C#N)c(-c2cccs2)c1C#N	-40.1	-1.9	.	-7.2	.	-3.6
O=C(NC1CCCC1)C(c1ccccc1)n1c(Cc2cc(F)cc(F)c2)nc2ccccc21 (centres undefined)	.	.	70.9*	.	-37.6	.
CS(=O)(=O)Nc1ccc(C(=O)NCCC2=CCCCC2)cc1	-9.8	-3.2	-20.2	26.6	-49.6	-4.0
CS(=O)(=O)Nc1ccc2c(c1)[C@@H]1C[C@@H](CC(=O)N3CCc4ccccc4C3)O[C@H](CO)[C@@H]1O2	.	.	62.8*[16.7 µM]	.	-9.4	.
Cn1c(=O)n(-c2cccc(Cl)c2)c(=O)c2c3c(sc21)COC(C)(C)C3	-5.8	0.4	113.6*	11.3	.	-6.3
Cc1ccc2[nH]c3c(N4CCN(Cc5ccccc5)CC4)ncnc3c2c1	3.8	-5.2	97.5*	16.1	.	15.5
C=CC[C@H](CC(=O)N(CCO)Cc1ccccc1)C(=O)N[C@H](COC(=O)[C@@H](CC=C)Cc1ccc(F)cc1)Cc1ccccc1	6.5	-5.3	?	0.8	80.0*	4.0
CCNCc1ccccc1OCc1ccccc1	-3.3	0.5	1.7	-0.7	-1.5	.
COc1ccccc1Cc1c(C(C)(C)C)nc2c3ccccc3ccn12	.	-2.3	24.5	.	65.4*	.
O=c1cc(-c2ccc(O)cc2)oc2c1ccc1ccccc12	6.4	-3.2	.	-10.3	-52.0	10.2
COc1ccc(-c2cnc3c(c2)C(=O)N([C@@H](C)CO)C[C@@H](C)[C@H](CN(C)S(C)(=O)=O)O3)cc1	.	.	-17.1[16.7 µM]	.	.	.
O=C1C=C(NCc2ccco2)CCC1	-10.9	2.8	.	-2.8	.	1.4
